# From ChEMBL document CHEMBL4371071, “Muscarinic agonist, (±)-quinuclidin-3-yl-(4-fluorophenethyl)(phenyl)carbamate: High affinity, but low subtype selectivity for human M1 - M5 muscarinic acetylcholine receptors” (Bioorg Med Chem Lett, 2019)
# The source made the active and inactive calls. No cut-off for these calls is given here.
# Legend:
# [1] = target: Muscarinic acetylcholine receptor M3 (Homo sapiens, UniProt P20309); experiment: Displacement of [3H]NMS from human M3 AChR expressed in CHO cell membranes after 1 to 2 hrs by liquid scintillation spectrometry method; format: cell-based
# [2] = target: T1, Muscarinic acetylcholine receptor M4 (Homo sapiens, UniProt P08173); experiment: Displacement of [3H]NMS from human M4 AChR expressed in CHO cell membranes after 1 to 2 hrs by liquid scintillation spectrometry method
# T1 sequence (P08173 whole entry): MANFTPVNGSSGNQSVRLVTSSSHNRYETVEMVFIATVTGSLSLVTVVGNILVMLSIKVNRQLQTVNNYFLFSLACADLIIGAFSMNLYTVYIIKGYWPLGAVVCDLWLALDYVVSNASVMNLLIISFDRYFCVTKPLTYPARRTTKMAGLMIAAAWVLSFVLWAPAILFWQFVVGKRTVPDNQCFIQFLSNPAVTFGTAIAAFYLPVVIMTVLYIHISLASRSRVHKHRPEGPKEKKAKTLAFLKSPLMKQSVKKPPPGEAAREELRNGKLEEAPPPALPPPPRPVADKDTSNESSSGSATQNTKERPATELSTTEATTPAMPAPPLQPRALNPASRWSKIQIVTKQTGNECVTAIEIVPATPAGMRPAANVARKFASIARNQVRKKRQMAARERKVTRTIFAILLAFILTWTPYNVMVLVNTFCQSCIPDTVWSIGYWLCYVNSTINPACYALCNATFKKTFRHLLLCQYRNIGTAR
# Outline: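 Human M4-expressing CHO membranes (20 µg protein/well) incubated 2 h at 25 °C with 0.3 nM [3H]NMS and analog (1 nM–100 µM) in 50 mM Tris–HCl pH 7.4. […] Filtered, washed, counted by scintillation. IC50 taken from inhibition curves, Ki from three independent duplicate experiments (mean ± SEM).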
# [3] = target: Muscarinic acetylcholine receptor (Rattus norvegicus) (UniProt P08482+P08483+P08485+P08911+P10980); experiment: Agonist activity at muscarinic acetylcholine receptor in superfused rat striatal slices assessed as augmentation of oxotremorine-induced [3H]DA release at 0.1 to 10 uM preincubated for 35 mins in presence of [3H]DA followed by oxotremorine addition and measured after 25 mins by liquid scintillation spectroscopic method
# Outline: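 Rat striatal slices (500 µm) in Krebs' buffer pH 7.4 at 34 °C for 60 min, with 0.1 µM [3H]DA over the final 30 min. Superfused at 0.6 mL/min with 10 µM nomifensine and 10 µM pargyline; 5-min fractions. Basal outflow taken over 15 min, then test agent 35 min, then 100 µM oxotremorine 25 min. Overflow = summed radioactivity minus basal, by scintillation; n = 4–10.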
# [4] = target: T2, Muscarinic acetylcholine receptor M1 (Homo sapiens) (UniProt P11229); conditions: CHO, at 100 µM
# T2 sequence (whole entry): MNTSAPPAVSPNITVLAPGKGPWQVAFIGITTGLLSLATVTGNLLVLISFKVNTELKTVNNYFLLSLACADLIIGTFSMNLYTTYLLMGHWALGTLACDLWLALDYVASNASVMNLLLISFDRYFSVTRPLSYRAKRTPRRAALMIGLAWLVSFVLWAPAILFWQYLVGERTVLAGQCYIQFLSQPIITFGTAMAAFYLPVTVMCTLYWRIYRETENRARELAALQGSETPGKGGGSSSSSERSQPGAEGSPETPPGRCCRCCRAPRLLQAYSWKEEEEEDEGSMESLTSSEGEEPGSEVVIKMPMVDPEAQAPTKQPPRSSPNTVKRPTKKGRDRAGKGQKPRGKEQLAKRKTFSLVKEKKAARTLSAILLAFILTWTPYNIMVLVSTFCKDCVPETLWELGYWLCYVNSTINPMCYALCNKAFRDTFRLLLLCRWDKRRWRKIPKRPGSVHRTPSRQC
# [5] = target: T3, Muscarinic acetylcholine receptor M1 (Homo sapiens, UniProt P11229); experiment: Displacement of [3H]NMS from human M1 AChR expressed in CHO cell membranes after 1 to 2 hrs by liquid scintillation spectrometry method; format: cell-based
# T3 sequence (P11229 whole entry): T2 sequence (whole entry)
# 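Throughout, for Imax: radioligand displacement of [3H]NMS from human M1 receptor in CHO cell membranes, 1–2 h incubation, scintillation counting, expressed relative to control.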
# Chain of Muscarinic acetylcholine receptor M3 (P20309 whole entry): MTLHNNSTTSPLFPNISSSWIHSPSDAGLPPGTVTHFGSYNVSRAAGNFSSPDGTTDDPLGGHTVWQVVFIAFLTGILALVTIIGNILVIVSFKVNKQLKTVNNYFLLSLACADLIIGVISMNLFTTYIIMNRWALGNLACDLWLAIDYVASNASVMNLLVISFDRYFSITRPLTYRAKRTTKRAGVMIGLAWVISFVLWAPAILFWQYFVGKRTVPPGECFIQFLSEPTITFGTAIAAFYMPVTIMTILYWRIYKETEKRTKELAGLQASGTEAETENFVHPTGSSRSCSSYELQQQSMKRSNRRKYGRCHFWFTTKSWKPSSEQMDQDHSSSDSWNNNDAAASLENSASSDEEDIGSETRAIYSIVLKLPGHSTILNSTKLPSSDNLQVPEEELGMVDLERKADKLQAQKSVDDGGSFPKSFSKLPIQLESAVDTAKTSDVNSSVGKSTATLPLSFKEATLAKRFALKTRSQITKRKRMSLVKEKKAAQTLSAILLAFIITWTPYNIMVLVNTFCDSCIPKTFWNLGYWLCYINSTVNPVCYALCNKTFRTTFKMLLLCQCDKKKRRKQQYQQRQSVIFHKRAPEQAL
structure (smiles),measurement,setting,value
O=C(OC1CN2CCC1CC2)N(CCc1ccc(F)cc1)c1ccccc1 (racemic),Ki,[1],2.6 nM
same,Ki,[2],2.2 nM
same,Activity,[3],Active
same,Imax,[4],99.9%
same,Ki,[5],2 nM
